Measurements as given in ChEMBL document CHEMBL5252510, “A Novel Potent Oral Series of VEGFR2 Inhibitors Abrogate Tumor Growth by Inhibiting Angiogenesis” (J Med Chem, 2016).

Experiments:
B16-BL6 [1] = experiment: Antitumor activity against mouse B16-BL6 cells implanted in C57BL/6jNpa mouse assessed as primary tumor growth inhibition by measuring T/C ratio at 1 mg/kg, po qd started on day 7 post implantation measured after 21 days; conditions: time 7-21 day
B16-BL6 [2] = experiment: Antitumor activity against mouse B16-BL6 cells implanted in C57BL/6jNpa mouse assessed as primary tumor growth inhibition by measuring T/C ratio at 3 mg/kg, po qd administered once every 2 days started on day 7 post implantation measured after 21 days; assay type: functional; conditions: time 7-21 day
Summary of the method: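 Female C57BL/6JNpa mice, 50000 B16/BL6 cells intradermally in both ear pinnae; primary tumor area (mm²) imaged days 7, 14, 21; randomized day 7 into groups of 5-6, oral dosing in PEG200 or PEG300 vehicle daily (or every 2 days) for 14 days; day 21 cervical lymph nodes weighed, metastasis lysates assayed for TIE-2 by ELISA; T/C ratios.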

Mus musculus = species: Mus musculus; experiment: Antiangiogenic activity in C57BL/6jNpa mouse harbouring mouse B16-BL6 cells assessed as reduction in tumor plasma volume by measuring T/C ratio measured after 3 days by DCE-MRI assay; assay type: functional; conditions: time 3 day
Summary of the method: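 C57BL/6JNpa mice bearing B16/BL6 cervical lymph-node metastases, at least 8 per group, anaesthetized and given contrast agent; DCE-MRI Ktrans and iAUEC (permeability) and Vp (plasma volume) measured before and again after daily treatment; change per mouse recorded, mean ± SEM, one-way ANOVA with Holm-Sidak comparisons versus vehicle.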

SMILES	T/C (B16-BL6 [1])	T/C (B16-BL6 [2])	T/C (Mus musculus)
O=C(Nc1cccc(C(F)(F)F)c1)c1cccc2cc(Oc3cc(CO)ncn3)ccc12 [BFH-772]	0.73	–	–
Nc1nccc(Oc2ccc3c(C(=O)Nc4ccc(F)c(C(F)(F)F)c4)cccc3c2)n1	–	0.39	0.36
